Laboratory results as given in ChEMBL document CHEMBL1132585, “New N-(pyridin-4-yl)-(indol-3-yl)acetamides and propanamides as antiallergic agents” (J Med Chem, 1999).
Calls of active or inactive are those of the source. No cut-off for these calls is given here.

Assays:
Mus musculus [1] = species: Mus musculus; test: Percent inhibition of anti-CD3 mAb stimulated interleukin-4 release from […] by 10 uM; assay type: functional
Method in brief: (§1)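 D10.G4.1 Th-2 cells (4 × 10⁴/well) in medium without Rat T-STIM for 3.5 h, then exposed to drug at 10 µM for 30 min and stimulated with anti-CD3 mAb (final 1:100) for 16 h. IL-4 or IL-5 content of the supernatant is read against solvent control. Mean of three experiments, each run in duplicate.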

Rattus norvegicus [2] = species: Rattus norvegicus; test: Inhibition of histamine release in rat mast cells; assay type: functional, cell-based
Mus musculus [3] = species: Mus musculus; test: Percent inhibition of anti-CD3 mAb stimulated interleukin-5 release from […] by 10 uM; assay type: functional; method in brief: as §1
Mus musculus [4] = species: Mus musculus; test: Percent inhibition of anti-CD3 mAb stimulated interleukin-4 release from mice splenocytes by 10 uM compound; assay type: functional
Rattus norvegicus [5] = species: Rattus norvegicus; test: Inhibition of tetraethylammonium chloride(TEA)-induced acetylcholine hyperactivity in rat tracheal segments by the compound.; assay type: functional; conditions: Trachea
Method in brief: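 Male Wistar rat tracheal rings in Krebs-Henseleit at 37 °C, 1 g preload, isotonic. Acetylcholine cumulative curves run alone, with TEA (10 mM, 30 min), and with drug (30 min before TEA) plus TEA. Percent inhibition of hyperreactivity taken from contraction at 100 µM acetylcholine, 3-5 preparations; screening at 30 µM, and IC50 by regression from 3-4 concentrations if inhibition exceeds 50%.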

Mus musculus [6] = species: Mus musculus; test: Compound was evaluated for IL 4 production inhibition from mice splenocytes stimulated by anti-CD3 mAb; assay type: functional
Method in brief: (§2)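 Th-2 clone D10.G4.1, restimulated with conalbumin (100 µg/mL) plus mitomycin C-treated AKR/J splenocytes as antigen-presenting cells, thawed and grown 3 days with Rat T-STIM. Cells at 4 × 10⁴/well, 3.5 h without T-STIM, drug 30 min (DMSO ≤0.1%). Stimulated with anti-CD3 mAb (final 1:100) for 16 h; IL-4 or IL-5 measured in supernatant. IC50 estimated over a concentration range.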

Mus musculus [7] = species: Mus musculus; test: Compound was evaluated for IL 5 production inhibition from mice splenocytes stimulated by anti-CD3 mAb; assay type: functional; method in brief: as §2
Rattus norvegicus [8] = test: Compound was evaluated in vivo for inhibition of Ovalbumin induced rhinitis in anesthetized rats after topical administration (nasal perfusion).; assay type: functional, organism-based
Method in brief: (§3)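 Male Brown Norway rats sensitized ip with OVA 0.5 mg/kg + Al(OH)₃ 7.5 mg/kg, used on day 20-21 under thiopental (50 mg/kg ip). Nasal cavity perfused with PBS; drug given by 30 min topical perfusion in PBS, iv 30 min or po 60 min before OVA challenge.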

Mus musculus [9] = species: Mus musculus; test: Compound was evaluated for IL 5 production inhibitio from mice splenocytes stimulated by anti-CD3 mAb; assay type: functional; method in brief: as §2
Cavia porcellus [10] = test: Inhibition of Late Phase Eosinophilia in Bronchoalveolar Lavage (BAL) of Guinea Pigs 4 hr after intraperitoneal administration at a dose 5 mg/kg.; assay type: functional; conditions: ip
Method in brief: (§4)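 Male Dunkin-Hartley guinea pigs sensitized ip with OVA 20 µg + Al(OH)₃ 20 mg on two consecutive days; 14 days later mepyramine 10 mg/kg ip given before aerosol OVA challenge (5 mg/mL nebulized). Drug given ip or by oral gavage 2 h before or 4 h after challenge.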

Rattus norvegicus [11] = test: Compound was evaluated in vivo for inhibition of Ovalbumin induced rhinitis in anesthetized rats 60 min after peroral administration.; assay type: functional; conditions: po, 1 h, read-out: ID50 (the source's name); method in brief: as §3
Cavia porcellus [12] = test: Inhibition of Late Phase Eosinophilia in Bronchoalveolar Lavage (BAL) of Guinea Pigs 2 hr after intraperitoneal administration at a dose of 10 mg/kg.; assay type: functional; conditions: ip; method in brief: as §4
Rattus norvegicus [13] = test: Compound was evaluated in vivo for inhibition of Ovalbumin induced rhinitis in anesthetized rats 30 min after intravenous administration.; assay type: functional; conditions: 0.5 h, read-out: ID50 (the source's name); method in brief: as §3
Cavia porcellus [14] = test: Inhibition of Late Phase Eosinophilia in Bronchoalveolar Lavage (BAL) of Guinea Pigs 4 hr after peroral administration at a dose of 30 mg/kg.; assay type: functional; conditions: route oral; method in brief: as §4
Cavia porcellus [15] = species: Cavia porcellus; test: Inhibition of Carbachol-induced contraction of guinea pig trachea by the compound at a concentration of 100 uM.; assay type: functional
Method in brief: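 Guinea pig tracheal spirals in Tyrode solution at 37 °C, carbogen, isotonic 2 g preload. Contracted with carbachol 0.164 µM until stable; after isoprenaline relaxation and washout, carbachol re-applied and test compound added cumulatively. Relaxation calculated as a percentage at each concentration.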

Cavia porcellus [16] = test: Inhibition of Late Phase Eosinophilia in Bronchoalveolar Lavage (BAL) of Guinea Pigs 2 hr after peroral administration at a dose of 30 mg/kg.; assay type: functional; conditions: route oral; method in brief: as §4

IC50 (Rattus norvegicus [2]) | Structure (SMILES) | inhibition (Mus musculus [1]) | inhibition at 10 µM (Mus musculus [3]) | inhibition at 10 µM (Mus musculus [4]) | other results
740 nM | O=C(CCc1cn(Cc2ccccc2)c2ccc(Cl)cc12)Nc1ccncc1 | inactive | – | – | –
5340 nM | CC(C)c1ccc2c(c1)c(CCC(=O)Nc1ccncc1)cn2Cc1ccc(F)cc1 | inactive | – | – | –
2210 nM | O=C(CCc1c[nH]c2ccc(F)cc12)Nc1ccncc1 | inactive | 25% | – | –
420 nM | O=C(CCc1cn(Cc2ccccc2)c2ccc(F)cc12)Nc1ccncc1 | – | 42% | 27% | –
480 nM | Cc1c(CC(=O)Nc2ccncc2)c2cc(F)ccc2n1Cc1ccccc1 | inactive | 41% | – | –
> 10000 nM | O=C(Cc1c[nH]c2ccc(F)cc12)Nc1ccncc1 | inactive | – | – | –
> 10000 nM | COc1ccc2[nH]cc(CC(=O)Nc3ccncc3)c2c1 | inactive | – | – | –
10100 nM | Cc1[nH]c2ccc(F)cc2c1CC(=O)Nc1ccncc1 | inactive | – | – | –
4920 nM | CC(C)c1ccc2[nH]cc(CC(=O)Nc3ccncc3)c2c1 | – | 29% | 33% | –
220 nM | O=C(CCc1cn(Cc2ccc(F)cc2)c2ccccc12)Nc1ccncc1 | – | 22% | 2.9% | –
330 nM | COc1ccc2c(CC(=O)Nc3ccncc3)cn(Cc3ccc(F)cc3)c2c1 | – | 76% | 51% | IC50 (Mus musculus [6]): 9800 nM; IC50 (Mus musculus [7]): 2280 nM
3120 nM | CC(C)c1ccc2[nH]cc(CCC(=O)Nc3ccncc3)c2c1 | inactive | 28% | – | –
4500 nM | O=C(Cc1c[nH]c2ccc(Cl)cc12)Nc1ccncc1 | inactive | – | – | –
2800 nM | Cc1[nH]c2ccc(C(C)C)cc2c1CC(=O)Nc1ccncc1 | inactive | – | – | –
3900 nM | COc1ccc2c(c1)c(CCC(=O)Nc1ccncc1)cn2Cc1ccccc1 | inactive | – | – | –
> 10000 nM | Cc1[nH]c2ccc(Cl)cc2c1CC(=O)Nc1ccncc1 | inactive | – | – | –
230 nM | O=C(Cc1cn(Cc2ccc(F)cc2)c2ccc(Cl)cc12)Nc1ccncc1 | inactive | 54% | – | IC50 (Mus musculus [6]): > 10000 nM; IC50 (Mus musculus [7]): 8800 nM
60 nM | O=C(Cc1cn(Cc2ccccc2)c2ccc(F)cc12)Nc1ccncc1 | inactive | 48% | – | –
6000 nM | CC(C)c1ccc2c(c1)c(CCC(=O)Nc1ccncc1)cn2Cc1ccccc1 | inactive | 25% | – | –
940 nM | O=C(Cc1cn(Cc2ccc(F)cc2)c2cc(O)ccc12)Nc1ccncc1 | – | 37% | 29% | –
16 nM | O=C(Cc1cn(Cc2ccc(F)cc2)c2ccccc12)Nc1ccncc1 | – | 100% | 63% | inhibition in vivo at 5 mg/kg (Cavia porcellus [10]): 41%; IC50 (Rattus norvegicus [5]): 21 nM; IC50 (Mus musculus [6]): 8000 nM; IC50 (Rattus norvegicus [8]): 250 nM; ED50 (Rattus norvegicus [11]): 0.46 mg/kg; inhibition in vivo at 10 mg/kg (Cavia porcellus [12]): 59%; ED50 (Rattus norvegicus [13]): 0.005 mg/kg; IC50 (Mus musculus [7]): 1500 nM; inhibition in vivo at 30 mg/kg (Cavia porcellus [14]): 28%; inhibition at 100 µM (Cavia porcellus [15]): 36%; inhibition in vivo at 30 mg/kg (Cavia porcellus [16]): 35%
380 nM | O=C(CCc1cn(Cc2ccc(F)cc2)c2ccc(F)cc12)Nc1ccncc1 | inactive | 37% | – | –
400 nM | Cc1c(CC(=O)Nc2ccncc2)c2cc(F)ccc2n1Cc1ccc(F)cc1 | – | 61% | 49% | IC50 (Mus musculus [6]): 10200 nM; IC50 (Mus musculus [7]): 7870 nM
1460 nM | O=C(CCc1c[nH]c2ccc(Cl)cc12)Nc1ccncc1 | – | 25% | 26% | –
1300 nM | O=C(CCc1cn(Cc2ccc(F)cc2)c2ccc(Cl)cc12)Nc1ccncc1 | inactive | 41% | – | –
510 nM | O=C(CCCc1cn(Cc2ccc(F)cc2)c2ccccc12)Nc1ccncc1 | – | 42% | 31% | –

Continued, compound first:

Structure (SMILES) | IC50 (Rattus norvegicus [2]) | inhibition (Mus musculus [1]) | inhibition at 10 µM (Mus musculus [3]) | inhibition at 10 µM (Mus musculus [4]) | other results
COc1ccc2c(c1)c(CC(=O)Nc1ccncc1)cn2-c1ccc(F)cc1 | – | – | 22% | 24% | –
COc1ccc2c(c1)c(CC(=O)Nc1ccncc1)c(C)n2Cc1ccc(F)cc1 | 5000 nM | inactive | 22% | – | –
COc1ccc2c(c1)c(CCC(=O)Nc1ccncc1)cn2Cc1ccc(F)cc1 | – | inactive | – | – | –
O=C(Cc1cn(Cc2ccc(F)cc2)c2ccc(F)cc12)Nc1ccncc1 | – | inactive | 43% | – | –
COc1ccc(CCN(C)CCCC(C#N)(c2ccc(OC)c(OC)c2)C(C)C)cc1OC (stereo not given) [VERAPAMIL] | – | – | – | – | IC50 (Rattus norvegicus [5]): 1300 nM
O=C(Cc1cn(-c2ccc(F)cc2)c2ccccc12)Nc1ccncc1 | 302 nM | – | 48% | 31% | –
COc1ccc2[nH]c(C)c(CC(=O)Nc3ccncc3)c2c1 | – | inactive | – | – | –
CC(C)c1ccc2c(c1)c(CC(=O)Nc1ccncc1)cn2Cc1ccc(F)cc1 | – | inactive | 23% | – | –
O=C(Cc1cn(-c2ccc(F)cc2)c2ccc(F)cc12)Nc1ccncc1 | – | – | 71% | 51% | IC50 (Mus musculus [6]): 9700 nM; IC50 (Mus musculus [7]): 4560 nM
O=C(Cc1cn(Cc2ccccc2)c2ccc(Cl)cc12)Nc1ccncc1 | – | – | 49% | 39% | –
COc1ccc2c(c1)c(CC(=O)Nc1ccncc1)cn2Cc1ccccc1 | 2800 nM | – | 38% | 33% | –
COc1ccc(CCN2CCC(Nc3nc4ccccc4n3Cc3ccc(F)cc3)CC2)cc1 [ASTEMIZOLE] | 6500 nM | – | 74% | 66% | IC50 (Mus musculus [6]): 8000 nM; IC50 (Mus musculus [7]): 3300 nM
c1ccc(CN(CC2=NCCN2)c2ccccc2)cc1 [ANTAZOLINE] | – | – | – | – | IC50 (Rattus norvegicus [8]): 1260 nM
COc1ccc2[nH]cc(CCC(=O)Nc3ccncc3)c2c1 | – | inactive | 26% | – | –
C[C@@H]1C[C@H]2[C@@H]3CCC4=CC(=O)C=C[C@]4(C)[C@@]3(F)[C@@H](O)C[C@]2(C)[C@@]1(O)C(=O)CO [DEXAMETHASONE] | – | – | – | – | IC50 (Mus musculus [9]): 3.5 nM; IC50 (Mus musculus [6]): 4.7 nM
Cc1c(CC(=O)Nc2ccncc2)c2cc(C(C)C)ccc2n1Cc1ccccc1 | 7540 nM | inactive | 34% | – | –
Cc1c(CC(=O)Nc2ccncc2)c2cc(Cl)ccc2n1Cc1ccc(F)cc1 | – | – | 26% | 28% | –
COc1ccc(CN(CCN(C)C)c2ccccn2)cc1 [PYRILAMINE] | – | – | – | – | IC50 (Rattus norvegicus [8]): 7410 nM
Cc1c(CC(=O)Nc2ccncc2)c2cc(C(C)C)ccc2n1Cc1ccc(F)cc1 | 6900 nM | inactive | – | – | –
CC(C)(C)c1ccc(C(O)CCCN2CCC(C(O)(c3ccccc3)c3ccccc3)CC2)cc1 (stereo not given) [TERFENADINE] | – | – | – | – | IC50 (Mus musculus [9]): 3960 nM; IC50 (Mus musculus [6]): 4950 nM
